Assay results as given in ChEMBL document CHEMBL2176996, “Synthesis and structure-affinity relationships of selective high-affinity 5-HT(4) receptor antagonists: application to the design of new potential single photon emission computed tomography tracers” (J Med Chem, 2012).
The source made the active and inactive calls. No cut-off for these calls is given here.

Columns and labels:
[1] = target: 5-hydroxytryptamine receptor 4 (Cavia porcellus, UniProt O70528); test: Displacement of [3H]GR113808 from 5HT4R in guinea pig striatal membranes; type: cell membranes, Striatum, Membrane
[2] = target: 5-hydroxytryptamine receptor 4 (Cavia porcellus) (UniProt O70528); test: Displacement of [3H]GR113808 from 5HT4R in guinea pig striatal membranes at 10 nM; type: cell membranes; conditions: Striatum, Membrane
Method in brief: (§1)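 Native 5-HT4R in male guinea pig striatal membranes (HEPES 50 mM pH 7.4); 600 µg membrane incubated in duplicate with [3H]GR 113808 at 0.1 nM final, 37 °C, 30 min; filtration on PEI-soaked GF/B filters, cold buffer washes.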

[3] = target: 5-hydroxytryptamine receptor 4 (Cavia porcellus) (UniProt O70528); test: Displacement of [3H]GR113808 from 5HT4R in guinea pig striatal membranes at 1 uM; type: cell membranes; conditions: Striatum, Membrane; method in brief: as §1
[4] = target: T1, 5-hydroxytryptamine receptor 1A (Homo sapiens, UniProt P08908); test: Binding affinity to human 5HT1A by Cerep protocol based assay
T1 sequence (P08908 whole entry): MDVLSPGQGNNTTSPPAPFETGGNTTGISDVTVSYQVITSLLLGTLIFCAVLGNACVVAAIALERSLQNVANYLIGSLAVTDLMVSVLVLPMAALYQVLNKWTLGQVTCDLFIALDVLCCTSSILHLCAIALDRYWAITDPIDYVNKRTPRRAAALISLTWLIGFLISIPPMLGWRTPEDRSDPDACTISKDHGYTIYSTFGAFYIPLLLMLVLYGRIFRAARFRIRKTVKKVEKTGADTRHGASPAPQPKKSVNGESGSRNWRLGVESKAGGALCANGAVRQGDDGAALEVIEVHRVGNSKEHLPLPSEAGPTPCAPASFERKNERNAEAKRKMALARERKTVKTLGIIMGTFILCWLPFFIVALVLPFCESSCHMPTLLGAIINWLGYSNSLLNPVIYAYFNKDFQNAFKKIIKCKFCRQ

[5] = target: 5-hydroxytryptamine receptor 2A (Homo sapiens, UniProt P28223); test: Binding affinity to human 5HT2A by Cerep protocol based assay
[6] = target: T2, 5-hydroxytryptamine receptor 4 (Homo sapiens, UniProt Q13639); test: Displacement of [3H]GR113808 from human recombinant 5HT4R expressed in HEK293T cells; type: cell-based, HEK-293T
[7] = target: T3, 5-hydroxytryptamine receptor 2C (Homo sapiens, UniProt P28335); test: Binding affinity to human 5HT2C by Cerep protocol based assay
T3 sequence (P28335 whole entry): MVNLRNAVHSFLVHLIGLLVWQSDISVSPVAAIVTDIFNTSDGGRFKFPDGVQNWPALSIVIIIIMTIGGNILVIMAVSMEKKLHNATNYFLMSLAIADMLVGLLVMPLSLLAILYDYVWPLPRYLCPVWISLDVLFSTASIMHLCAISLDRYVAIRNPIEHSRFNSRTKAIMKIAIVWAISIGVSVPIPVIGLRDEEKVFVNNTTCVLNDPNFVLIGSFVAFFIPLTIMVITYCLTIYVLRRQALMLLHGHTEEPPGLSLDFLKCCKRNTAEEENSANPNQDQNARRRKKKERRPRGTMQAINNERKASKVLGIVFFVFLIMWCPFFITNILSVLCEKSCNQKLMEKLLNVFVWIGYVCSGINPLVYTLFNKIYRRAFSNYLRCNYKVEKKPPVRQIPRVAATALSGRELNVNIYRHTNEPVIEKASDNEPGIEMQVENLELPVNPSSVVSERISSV

[8] = target: 5-hydroxytryptamine receptor 1B (Homo sapiens, UniProt P28222); test: Binding affinity to human 5HT1B by Cerep protocol based assay
[9] = target: 5-hydroxytryptamine receptor 1D (Homo sapiens, UniProt P28221); test: Binding affinity to human 5HT1D by Cerep protocol based assay
[10] = target: 5-hydroxytryptamine receptor 6 (Homo sapiens, UniProt P50406); test: Binding affinity to human 5HT6 by Cerep protocol based assay
[11] = target: 5-hydroxytryptamine receptor 7 (Homo sapiens, UniProt P34969); test: Binding affinity to human 5HT7 by Cerep protocol based assay
[12] = target: 5-hydroxytryptamine receptor 5A (Homo sapiens, UniProt P47898); test: Binding affinity to human 5HT5A by Cerep protocol based assay
[13] = target: T2, 5-hydroxytryptamine receptor 4; test: Displacement of radioligand from human 5HT4R by Cerep protocol based assay
[14] = target: T4, 5-hydroxytryptamine receptor 3A (Homo sapiens, UniProt P46098); test: Binding affinity to human 5HT3 by Cerep protocol based assay
T4 sequence (P46098 whole entry): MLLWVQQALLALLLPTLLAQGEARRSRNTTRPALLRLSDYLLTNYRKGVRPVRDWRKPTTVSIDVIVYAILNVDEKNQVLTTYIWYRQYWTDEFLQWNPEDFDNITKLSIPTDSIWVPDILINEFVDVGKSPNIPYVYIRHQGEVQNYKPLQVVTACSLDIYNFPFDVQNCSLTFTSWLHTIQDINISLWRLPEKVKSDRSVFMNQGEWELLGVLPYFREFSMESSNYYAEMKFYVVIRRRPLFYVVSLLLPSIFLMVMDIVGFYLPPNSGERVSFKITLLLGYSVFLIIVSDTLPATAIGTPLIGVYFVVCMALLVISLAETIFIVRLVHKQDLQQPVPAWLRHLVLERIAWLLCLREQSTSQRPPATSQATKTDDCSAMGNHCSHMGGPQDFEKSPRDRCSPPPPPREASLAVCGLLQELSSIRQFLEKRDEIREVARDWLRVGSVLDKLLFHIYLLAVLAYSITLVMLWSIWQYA

[15] = target: 5-hydroxytryptamine receptor 2B (Homo sapiens, UniProt P41595); test: Binding affinity to human 5HT2B by Cerep protocol based assay
[16] = target: 5-hydroxytryptamine receptor 1E (Homo sapiens, UniProt P28566); test: Binding affinity to human 5HT1E by Cerep protocol based assay
[17] = target: T2, 5-hydroxytryptamine receptor 4
Mus musculus [18] = test: In-vivo displacement of [125I]SB 207710 from 5HT4R in mouse olfactory tubercles at 50 ug/kg, iv by autoradiography; type: functional, organism-based; conditions: Olfactory tubercle
Method in brief: (§2)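 One mouse dosed intravenously with saline carrying competitor at 50 µg/kg together with 30 µCi [125I]1 (146 Ci/mmol). CO2 sacrifice; 20 µm cryosections taken from 5-HT4R-rich regions (striatum, accumbens nucleus, olfactory tubercles), exposed overnight on phosphorimaging plates and scanned.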

Mus musculus [19] = test: In-vivo displacement of [125I]SB 207710 from 5HT4R in mouse brain hemispheres at 50 ug/kg, iv by autoradiography; type: functional, organism-based; method in brief: as §2
[20] = target: 5-hydroxytryptamine receptor 4 (Rattus norvegicus) (UniProt Q62758); test: Displacement of [125I]SB 207710 from 5HT4R in rat brain cortex at 10 pM incubated for 30 mins by autoradiography; type: tissue-based
Method in brief: (§3)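 Frozen rat brain coronal sections (striatum/accumbens level) preincubated 5 min in 50 mM Tris-HCl pH 7.4, then incubated 30 min at room temperature with 100 pM [125I]1 plus competitor (1, 10, 100, 1000 pM). Three 5-min ice-cold buffer washes and a water dip, then drying; phosphorimaging after overnight exposure.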

[21] = target: 5-hydroxytryptamine receptor 4 (Rattus norvegicus) (UniProt Q62758); test: Displacement of [125I]SB 207710 from 5HT4R in rat brain cortex at 1 nM incubated for 30 mins by autoradiography; type: tissue-based; method in brief: as §3
[22] = target: T2, 5-hydroxytryptamine receptor 4; remark: listed apart in the source

Chain of 5-hydroxytryptamine receptor 7 (P34969 whole entry): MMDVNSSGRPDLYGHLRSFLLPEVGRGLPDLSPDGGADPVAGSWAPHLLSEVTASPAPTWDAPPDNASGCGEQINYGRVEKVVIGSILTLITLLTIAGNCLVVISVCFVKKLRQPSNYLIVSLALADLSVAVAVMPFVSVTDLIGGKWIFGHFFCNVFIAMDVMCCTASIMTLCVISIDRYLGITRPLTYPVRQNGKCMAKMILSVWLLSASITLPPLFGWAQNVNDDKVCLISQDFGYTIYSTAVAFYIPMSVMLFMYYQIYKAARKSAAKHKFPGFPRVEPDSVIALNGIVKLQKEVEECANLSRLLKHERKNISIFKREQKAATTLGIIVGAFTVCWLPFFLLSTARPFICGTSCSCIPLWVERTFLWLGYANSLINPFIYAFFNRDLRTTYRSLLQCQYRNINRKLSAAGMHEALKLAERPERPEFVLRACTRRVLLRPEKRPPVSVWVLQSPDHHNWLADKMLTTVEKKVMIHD
Chain of 5-hydroxytryptamine receptor 1B (P28222 whole entry): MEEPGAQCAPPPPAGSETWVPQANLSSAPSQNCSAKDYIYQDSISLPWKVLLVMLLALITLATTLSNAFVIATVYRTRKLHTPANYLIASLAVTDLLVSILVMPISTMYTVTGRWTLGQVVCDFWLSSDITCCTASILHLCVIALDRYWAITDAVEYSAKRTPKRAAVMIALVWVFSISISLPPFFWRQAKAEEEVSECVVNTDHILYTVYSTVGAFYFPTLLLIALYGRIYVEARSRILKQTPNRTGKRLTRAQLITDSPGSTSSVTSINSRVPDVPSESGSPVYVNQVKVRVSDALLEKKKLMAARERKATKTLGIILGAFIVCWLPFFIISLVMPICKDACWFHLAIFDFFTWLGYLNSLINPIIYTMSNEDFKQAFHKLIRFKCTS
Chain of 5-hydroxytryptamine receptor 2B (P41595 whole entry): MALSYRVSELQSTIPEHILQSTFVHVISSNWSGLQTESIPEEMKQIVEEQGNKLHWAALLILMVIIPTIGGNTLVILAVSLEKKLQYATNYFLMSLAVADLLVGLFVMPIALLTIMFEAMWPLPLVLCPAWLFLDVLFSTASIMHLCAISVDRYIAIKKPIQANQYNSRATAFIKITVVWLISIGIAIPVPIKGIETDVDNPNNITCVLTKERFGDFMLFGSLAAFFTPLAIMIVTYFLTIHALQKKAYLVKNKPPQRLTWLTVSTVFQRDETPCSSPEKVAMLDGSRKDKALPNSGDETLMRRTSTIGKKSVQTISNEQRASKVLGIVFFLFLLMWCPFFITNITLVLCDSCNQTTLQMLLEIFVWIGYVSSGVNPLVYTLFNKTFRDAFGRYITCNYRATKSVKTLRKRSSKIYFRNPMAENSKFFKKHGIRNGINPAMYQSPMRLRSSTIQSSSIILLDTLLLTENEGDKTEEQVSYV
Chain of 5-hydroxytryptamine receptor 2A (P28223 whole entry): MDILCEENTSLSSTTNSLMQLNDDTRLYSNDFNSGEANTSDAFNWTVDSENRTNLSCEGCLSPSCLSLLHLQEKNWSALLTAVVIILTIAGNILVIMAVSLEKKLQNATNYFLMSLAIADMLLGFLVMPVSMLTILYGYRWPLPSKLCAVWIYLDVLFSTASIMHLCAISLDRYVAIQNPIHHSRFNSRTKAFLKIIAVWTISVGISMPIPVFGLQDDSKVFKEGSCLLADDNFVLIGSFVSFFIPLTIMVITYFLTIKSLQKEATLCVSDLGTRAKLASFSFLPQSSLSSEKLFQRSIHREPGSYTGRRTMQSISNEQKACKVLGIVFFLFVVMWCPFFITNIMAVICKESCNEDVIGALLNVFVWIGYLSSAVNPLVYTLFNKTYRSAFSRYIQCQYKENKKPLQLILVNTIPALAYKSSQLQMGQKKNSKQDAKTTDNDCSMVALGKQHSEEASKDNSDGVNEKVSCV
Chain of 5-hydroxytryptamine receptor 1E (P28566 whole entry): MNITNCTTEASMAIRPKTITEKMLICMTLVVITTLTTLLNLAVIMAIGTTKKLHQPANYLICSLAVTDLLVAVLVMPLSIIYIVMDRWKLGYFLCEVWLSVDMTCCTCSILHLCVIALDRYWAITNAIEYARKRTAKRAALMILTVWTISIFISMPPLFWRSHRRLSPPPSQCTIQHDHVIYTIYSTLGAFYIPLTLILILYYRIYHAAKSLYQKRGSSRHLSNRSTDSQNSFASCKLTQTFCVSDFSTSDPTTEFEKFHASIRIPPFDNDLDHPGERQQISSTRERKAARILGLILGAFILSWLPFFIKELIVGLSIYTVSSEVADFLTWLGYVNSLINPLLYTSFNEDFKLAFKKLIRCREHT
Chain of 5-hydroxytryptamine receptor 1D (P28221 whole entry): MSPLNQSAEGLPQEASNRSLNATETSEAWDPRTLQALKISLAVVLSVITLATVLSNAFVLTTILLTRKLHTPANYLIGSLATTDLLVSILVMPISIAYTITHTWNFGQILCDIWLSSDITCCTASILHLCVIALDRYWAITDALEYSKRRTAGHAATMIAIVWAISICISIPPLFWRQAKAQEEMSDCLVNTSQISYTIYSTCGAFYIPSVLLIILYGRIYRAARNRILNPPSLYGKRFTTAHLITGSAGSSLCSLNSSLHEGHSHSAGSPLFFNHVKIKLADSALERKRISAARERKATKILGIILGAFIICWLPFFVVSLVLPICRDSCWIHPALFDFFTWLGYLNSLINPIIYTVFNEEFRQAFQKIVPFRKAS
Chain of 5-hydroxytryptamine receptor 4 (Cavia porcellus, UniProt O70528) (O70528 whole entry): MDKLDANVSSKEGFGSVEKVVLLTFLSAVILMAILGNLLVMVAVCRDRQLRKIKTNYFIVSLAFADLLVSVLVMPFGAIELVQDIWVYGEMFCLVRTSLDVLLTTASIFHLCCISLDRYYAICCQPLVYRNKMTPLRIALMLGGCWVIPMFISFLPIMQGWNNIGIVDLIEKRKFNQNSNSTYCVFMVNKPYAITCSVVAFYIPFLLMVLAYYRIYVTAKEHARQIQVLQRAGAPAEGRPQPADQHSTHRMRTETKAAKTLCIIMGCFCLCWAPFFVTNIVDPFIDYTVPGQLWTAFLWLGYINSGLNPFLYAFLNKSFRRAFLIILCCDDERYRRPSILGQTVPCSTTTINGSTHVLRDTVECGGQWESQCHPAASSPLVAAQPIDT
Chain of 5-hydroxytryptamine receptor 4 (Cavia porcellus) (O70528 whole entry): as above
Chain of 5-hydroxytryptamine receptor 6 (P50406 whole entry): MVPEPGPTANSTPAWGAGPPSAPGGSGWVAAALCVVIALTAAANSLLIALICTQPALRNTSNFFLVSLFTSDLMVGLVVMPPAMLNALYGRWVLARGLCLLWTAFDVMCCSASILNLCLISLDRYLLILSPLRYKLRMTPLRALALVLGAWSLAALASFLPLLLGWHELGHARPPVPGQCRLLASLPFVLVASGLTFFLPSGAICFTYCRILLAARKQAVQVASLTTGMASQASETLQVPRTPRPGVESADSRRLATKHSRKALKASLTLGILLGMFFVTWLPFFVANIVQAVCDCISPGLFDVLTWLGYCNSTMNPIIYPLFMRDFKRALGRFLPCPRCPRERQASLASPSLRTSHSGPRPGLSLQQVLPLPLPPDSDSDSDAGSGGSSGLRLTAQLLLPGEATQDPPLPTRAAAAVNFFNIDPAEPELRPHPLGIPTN
Chain of 5-hydroxytryptamine receptor 5A (P47898 whole entry): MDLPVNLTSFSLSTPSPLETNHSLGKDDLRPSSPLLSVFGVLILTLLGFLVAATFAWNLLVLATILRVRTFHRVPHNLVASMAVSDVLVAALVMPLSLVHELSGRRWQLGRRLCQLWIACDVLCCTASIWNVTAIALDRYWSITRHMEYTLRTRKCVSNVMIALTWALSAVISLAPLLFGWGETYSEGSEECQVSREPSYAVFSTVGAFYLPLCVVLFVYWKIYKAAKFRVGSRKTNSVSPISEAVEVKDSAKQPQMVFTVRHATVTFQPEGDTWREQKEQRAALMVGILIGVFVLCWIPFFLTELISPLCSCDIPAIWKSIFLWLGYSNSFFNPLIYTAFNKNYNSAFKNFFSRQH
T2 sequence (Q13639 whole entry): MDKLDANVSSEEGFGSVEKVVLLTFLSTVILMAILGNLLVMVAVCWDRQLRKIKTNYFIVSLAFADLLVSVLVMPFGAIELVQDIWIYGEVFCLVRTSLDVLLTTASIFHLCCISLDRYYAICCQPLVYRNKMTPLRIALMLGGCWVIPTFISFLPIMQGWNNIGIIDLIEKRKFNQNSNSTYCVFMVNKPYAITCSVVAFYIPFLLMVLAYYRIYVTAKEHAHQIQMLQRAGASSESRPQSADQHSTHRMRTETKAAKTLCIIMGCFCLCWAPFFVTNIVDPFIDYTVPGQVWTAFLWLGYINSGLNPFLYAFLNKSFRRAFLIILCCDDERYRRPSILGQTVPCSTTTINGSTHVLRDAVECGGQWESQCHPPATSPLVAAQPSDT
Chain of 5-hydroxytryptamine receptor 4 (Rattus norvegicus) (Q62758 whole entry): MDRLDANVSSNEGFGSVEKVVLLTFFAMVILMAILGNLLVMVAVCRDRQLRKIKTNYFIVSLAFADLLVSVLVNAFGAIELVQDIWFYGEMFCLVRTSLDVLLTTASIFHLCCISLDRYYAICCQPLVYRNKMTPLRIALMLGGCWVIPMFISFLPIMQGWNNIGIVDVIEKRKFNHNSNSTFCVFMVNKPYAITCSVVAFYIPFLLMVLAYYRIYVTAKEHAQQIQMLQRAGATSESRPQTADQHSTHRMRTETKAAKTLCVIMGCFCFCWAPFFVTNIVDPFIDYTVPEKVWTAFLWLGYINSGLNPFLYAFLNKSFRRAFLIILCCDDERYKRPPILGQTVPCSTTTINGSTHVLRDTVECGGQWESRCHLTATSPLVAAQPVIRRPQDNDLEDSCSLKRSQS

`CCCN1CCC(COc2nc3ccc(OC)cc3c3ccccc23)CC1` gave a Ki [1] of 233 nM.
Work on `CCCN1CCC(COc2nc3ccccc3c3ccc(F)cc23)CC1` yielded an inhibition [2] of 4%, an inhibition [3] of 90% and a Ki [1] of 154 nM.
Work on `CCCN1CCC(COc2nc3cc(Cl)ccc3c3ccccc23)CC1` yielded an inhibition [2] of 0% and an inhibition [3] of 85%.
For `CCCN1CCC(COc2nc3ccccc3c3ccc(OC)cc23)CC1`, the inhibition [2] was 0% and the inhibition [3] was 85%.
With `CCCN1CCC(COc2nc3ccccc3c3cc(C)ccc23)CC1` the inhibition [2] was 0% and the inhibition [3] was 28%.
With `CCCN1CCC(COc2nc3c(I)cccc3c3ncccc23)CC1` the Ki [4] was 5630 nM and the Ki [5] was 1820 nM.
With `Ic1ccc(CCCN2CCC(COc3nc4ccccc4c4ccccc34)CC2)cc1` the inhibition [2] was 3%, the inhibition [3] was 100% and the Ki [1] was 115 nM.
Work on `CCCN1CCC(COc2nc3ccccc3c3cnccc23)CC1` yielded an inhibition [2] of 50%, an inhibition [3] of 100% and a Ki [6] of 403 nM. It also gave a Ki [1] of 22.8 nM.
`CCCN1CCC(COc2nc3c(I)cccc3c3ccccc23)CC1` was tested, and the inhibition [2] was 0%, the Ki [7] was 772 nM and the inhibition [3] was 100%. The Ki [1] was 13.5 nM, the Ki [8] was > 10000 nM and the Ki [9] was > 10000 nM. The Ki [10] was > 10000 nM, the Ki [11] was 153 nM and the Ki [4] was > 10000 nM. The Ki [12] was 5810 nM, the Ki [13] was 1.2 nM and the Ki [14] was 1310 nM. The Ki [15] was 162 nM, the Ki [5] was 1020 nM and the Ki [16] was > 10000 nM.
`CCCN1CCC(COc2nc3cc(C)ccc3c3ccccc23)CC1` was tested, and the Ki [1] was 691 nM.
`CCCN1CCC(COc2nc3ccccc3c3ncccc23)CC1` showed an inhibition [2] of 64%, a Ki [7] of 2790 nM and an inhibition [3] of 96%. For the same molecule, the Ki [6] was 7.5 nM, the Ki [1] was 13.1 nM and the Ki [8] was > 10000 nM. The Ki [9] was > 10000 nM, the Ki [10] was > 10000 nM and the EC50 [17] was 10 nM. For the same molecule, the Ki [11] was > 10000 nM, the Ki [4] was > 10000 nM and the Ki [12] was > 10000 nM. The Ki [14] was 680 nM, the Ki [15] was 627 nM and the Ki [5] was > 10000 nM. The Ki [16] was > 10000 nM.
Molecule `CCCN1CCC(COc2nc3c(Cl)cccc3c3ccccc23)CC1` has an inhibition [2] of 24%, an inhibition [3] of 100% and a Ki [6] of 5 nM. The Ki [1] was 21.9 nM and the EC50 [17] was 251 nM.
With `CCCN1CCC(COc2nc3cc(F)ccc3c3ccccc23)CC1` the Ki [6] was 33 nM and the Ki [1] was 101 nM.
In the case of `CCCN1CCC(COc2nc3ccc(F)cc3c3ccccc23)CC1`, the inhibition [2] is reported as 0% and the inhibition [3] is reported as 47%.
In the case of `CCCN1CCC(COc2nc3ccc(Cl)cc3c3ccccc23)CC1`, the inhibition [2] is reported as 0% and the inhibition [3] is reported as 27%.
`Fc1cccc2c1nc(OCC1CCN(CCCc3ccc(I)cc3)CC1)c1cccnc12` was tested, and the inhibition [2] was 94%, the Ki [7] was 400 nM and the inhibition [3] was 100%. The Ki [1] was 2.5 nM, the Ki [8] was > 10000 nM and the Activity (Mus musculus [18]) was “Active”. For the same molecule, the Activity (Mus musculus [19]) was “Active”, the Ki [9] was > 10000 nM and the Ki [10] was > 10000 nM. The Ki [11] was 150 nM, the Ki [4] was 680 nM and the Activity [20] was “Active”. For the same molecule, the Activity [21] was “Active”, the Ki [12] was 1700 nM and the Ki [13] was 0.23 nM. For the same molecule, the Ki [14] was 410 nM, the Ki [15] was 340 nM and the Ki [5] was 810 nM.
For `CCCN1CCC(COc2nc3ccc(C)cc3c3ccccc23)CC1`, the Ki [1] was 246 nM.
`CCCN1CCC(COc2nc3ccccc3c3cccc(F)c23)CC1` gave a Ki [1] of 21.6 nM.
For `CCCN1CCC(COc2nc3ccccc3c3ccccc23)CC1`, the Ki [1] was 51.5 nM.
For `CCCN1CCC(COc2nc3c(OC)cccc3c3ccccc23)CC1`, the inhibition [2] was 22%, the Ki [7] was > 10000 nM and the inhibition [3] was 100%. For the same molecule, the Ki [6] was 17 nM, the Ki [1] was 35 nM and the Ki [8] was > 10000 nM. The Ki [9] was 2570 nM, the Ki [10] was > 10000 nM and the EC50 [17] was 79.4 nM. The Ki [11] was 3470 nM, the Ki [4] was > 10000 nM and the Ki [12] was > 10000 nM. For the same molecule, the Ki [14] was > 10000 nM, the Ki [15] was 29.3 nM and the Ki [5] was 5960 nM. The Ki [16] was > 10000 nM.
Work on `CCCN1CCC(COc2nc3c(F)cccc3c3ncccc23)CC1` yielded an inhibition [2] of 98%, an inhibition [3] of 100% and a Ki [1] of 2.2 nM. For the same molecule, the Ki [13] was 0.04 nM and the pKb [22] was 10.6.
`CCCN1CCC(COc2nc3ccccc3c3ccc([N+](=O)[O-])cc23)CC1` showed an inhibition [2] of 0% and an inhibition [3] of 54%.
For `CCCN1CCC(COc2nc3c(C)cccc3c3ccccc23)CC1`, the inhibition [2] was 0%, the inhibition [3] was 100% and the Ki [1] was 100 nM.
Molecule `CCCN1CCC(COc2nc3ccccc3c3cc(F)ccc23)CC1` has a Ki [1] of 209 nM.
In the case of `CCCN1CCC(COc2nc3cc(OC)ccc3c3ccccc23)CC1`, the Ki [1] is reported as 1900 nM.
